Measured values from different studies.
Each line is one published result; the experiments were not run side by side. Converted amounts (≈) assume the structure as drawn.
Technique: broth dilution

Compound | organism | test | test system | setting | quantity | value
O=C(O[C@@H]1O[C@@H]2COC(=O)c3cc(O)c(O)c(O)c3-c3c(cc(O)c(O)c3O)C(=O)O[C@H]([C@H]1O)[C@@H]2O)c1cc(O)c(O)c(O)c1 | Streptococcus sobrinus | microbial killing | – | – | MBC | 400 µg/mL (≈ 630 µM)
O=C(Nc1ccc2[nH]ccc2c1)c1ccc(COC(Cn2ccnc2)c2ccc(Cl)cc2Cl)cc1 (centres unmarked) | Lodderomyces parapsilosis | microbial growth | – | – | MIC80 | 32 µg/mL (≈ 63.3 µM)
CC(=O)N1CCN(c2ccc(OCC3COC(Cn4ccnc4)(c4ccc(Cl)cc4Cl)O3)cc2)CC1 (centres unmarked) | Aspergillus niger | microbial growth | – | 48 h | MIC | 7.8 µg/mL (≈ 14.7 µM)
Oc1cc(O)c2c(c1)O[C@H](c1cc(O)c(O)c(O)c1)[C@@H](O)C2 | Streptococcus sobrinus | microbial growth | – | 24 h | MIC | 100 µg/mL (≈ 327 µM)
C[C@@H]1O[C@@H]1P(=O)(O)O | Neisseria gonorrhoeae | microbial growth | ATCC49226 | – | MIC | 31.2 µg/mL
Cc1ccc(C(C)C)c(OC2=C(Cl)C(=O)c3ccccc3C2=O)c1 | Aspergillus niger | microbial growth | – | – | MIC | 10 µg/mL (≈ 29.3 µM)
O=C1O[C@H]2[C@@H]3OC(=O)c4cc(O)c(O)c(O)c4-c4c(O)c(O)c5oc(=O)c6c(c(O)c(O)c7oc(=O)c4c5c76)-c4c(cc(O)c(O)c4O)C(=O)OC[C@H]3OC(O)[C@@H]2OC(=O)c2cc(O)c(O)c(O)c2-c2c1cc(O)c(O)c2O (mixture of isomers) | Streptococcus sobrinus | microbial killing | – | – | MBC | 200 µg/mL
C/C(=N\C1CCCCC1/N=C(\C)c1c(O)c2ccccc2oc1=O)c1c(O)c2ccccc2oc1=O (centres unmarked) | Aspergillus niger | microbial growth | – | 48 h | MIC | 15.6 µg/mL (≈ 32.1 µM)
OC(Cn1cncn1)(Cn1cncn1)c1ccc(F)cc1F | Aspergillus niger | microbial growth | – | – | MIC | 10 µg/mL (≈ 32.7 µM)
O=C(Nc1cccc(Cl)c1)c1ccc(COC(Cn2ccnc2)c2ccc(Cl)cc2Cl)cc1 (centres unmarked) | Lodderomyces parapsilosis | microbial growth | – | – | MIC80 | 0.06 µg/mL (≈ 0.12 µM)
C/C(=N\CCNCC/N=C(\C)c1c(O)c2ccccc2oc1=O)c1c(O)c2ccccc2oc1=O | Aspergillus niger | microbial growth | – | 48 h | MIC | 62.5 µg/mL (≈ 131 µM)
O=C1OC[C@H]2OC(O)[C@H](O)[C@@H](O)[C@@H]2OC(=O)c2cc(O)c(O)c(O)c2-c2c(O)c(O)c3oc(=O)c4c(c(O)c(O)c5oc(=O)c2c3c54)-c2c1cc(O)c(O)c2O (mixture of isomers) | Streptococcus sobrinus | microbial growth | – | 24 h | MIC | 100 µg/mL
COc1ccc(NC(=O)c2ccc(COC(Cn3ccnc3)c3ccc(Cl)cc3Cl)cc2)cc1 (centres unmarked) | Lodderomyces parapsilosis | microbial growth | – | – | MIC80 | 0.125 µg/mL (≈ 0.252 µM)
C/C(=N\C(=O)/N=C(\C)c1c(O)c2ccccc2oc1=O)c1c(O)c2ccccc2oc1=O | Aspergillus niger | microbial growth | – | 48 h | MIC | 125 µg/mL (≈ 289 µM)
O=C(Nc1cccc(F)c1)c1ccc(COC(Cn2ccnc2)c2ccc(Cl)cc2Cl)cc1 (centres unmarked) | Lodderomyces parapsilosis | microbial growth | – | – | MIC80 | 0.125 µg/mL (≈ 0.258 µM)
C/C(=N\c1nc(N)nc(/N=C(\C)c2c(O)c3ccccc3oc2=O)n1)c1c(O)c2ccccc2oc1=O | Aspergillus niger | microbial growth | – | 48 h | MIC | 31.2 µg/mL (≈ 62.7 µM)
C[C@@H]1O[C@@H](OC[C@H]2O[C@@H](Oc3c(-c4ccc(O)c(O)c4)oc4cc(O)cc(O)c4c3=O)[C@H](O)[C@@H](O)[C@@H]2O)[C@H](O)[C@H](O)[C@H]1O | Streptococcus sobrinus | microbial killing | – | – | MBC | 400 µg/mL (≈ 655 µM)
O=C(Nc1ccc(F)cc1)c1ccc(COC(Cn2ccnc2)c2ccc(Cl)cc2Cl)cc1 (centres unmarked) | Lodderomyces parapsilosis | microbial growth | – | – | MIC80 | 0.125 µg/mL (≈ 0.258 µM)
O=c1oc2c(O)c(O)cc3c(=O)oc4c(O)c(O)cc1c4c23 | Streptococcus sobrinus | microbial killing | – | – | MBC | 200 µg/mL (≈ 662 µM)
O=C(Nc1ccc2cccnc2c1)c1ccc(COC(Cn2ccnc2)c2ccc(Cl)cc2Cl)cc1 (centres unmarked) | Lodderomyces parapsilosis | microbial growth | – | – | MIC80 | 2 µg/mL (≈ 3.87 µM)
